Hits are enriched below; roughly 3.7% of the tested compounds scored in any of these assays.
KCNK3 block: human KCNK3 channel inhibitors, primary screen, CHO cells, FluxOR thallium flux, B-score; hit rate 0.84% among 340,000; FluxOR fluorescence; stronger effect = lower value; AID 602410, 2012; B-score at 10 µM; Potassium channel subfamily K member 3 (Homo sapiens), O14649;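 active means B-score under library mean minus 4 SD, starting fluorescence ratio at most library mean plus 5 SD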;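 further: more negative B-score means stronger inhibition of thallium flux through KCNK3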
Target sequence (O14649 whole entry, looked up): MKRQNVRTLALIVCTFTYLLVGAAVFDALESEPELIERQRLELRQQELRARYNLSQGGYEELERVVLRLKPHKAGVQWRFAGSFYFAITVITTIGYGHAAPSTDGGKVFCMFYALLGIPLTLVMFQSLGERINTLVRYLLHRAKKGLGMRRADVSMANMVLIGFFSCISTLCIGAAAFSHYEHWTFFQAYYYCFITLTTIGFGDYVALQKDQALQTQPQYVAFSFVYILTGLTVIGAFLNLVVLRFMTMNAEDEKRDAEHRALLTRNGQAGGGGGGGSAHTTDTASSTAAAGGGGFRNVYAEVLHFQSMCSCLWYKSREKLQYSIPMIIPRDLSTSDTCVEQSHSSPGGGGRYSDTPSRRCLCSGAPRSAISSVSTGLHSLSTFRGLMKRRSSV
KCNK9 inh: KCNK9 potassium channel inhibitors, primary screen, HEK293 cells, thallium flux | Potassium channel subfamily K member 9 (Homo sapiens), Q9NPC2 | FluxOR thallium flux fluorescence; stronger effect = lower value | B-score at 10 µM | hit rate 1.2% among 310,000 | AID 488922, 2010;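 active means ratio B-score over 3 SD below the library mean, with starting fluorescence within 5 SD of its mean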;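 further: negative B-score means less thallium flux so channel inhibition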
KCNQ1 inh: inhibitors of human KCNQ1 channel, primary screen, cell-based, thallium flux, high-throughput; Potassium voltage-gated channel subfamily KQT member 1 (Homo sapiens), P51787; CHO-K1 KCNQ1, FluxOR thallium flux fluorescence; stronger effect = higher value; B-score at 10 µM; hit rate 1.3% among 310,000; AID 2642, 2010;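 active means compounds whose thallium flux B-score, printed positive for inhibition, exceeds three library SD while starting fluorescence stays within three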;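 further: channel opened by potassium depolarization with thallium stimulus after 20 min compound exposure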
hERG rescue: hERG rescue from dofetilide block, primary screen, cell-based, CHO-hERG, FluxOR thallium flux, dofetilide IC70. hit rate 0.51% among 310,000. dofetilide IC70 present. AID 1511, 2009. activation (rescue from dofetilide block), less the hit threshold, % at 10 µM;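 active means activation above the mean of controls blocked by dofetilide plus 5 SD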;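 further: thallium influx through hERG after potassium depolarization seen as dye fluorescence rise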
Kir21 inh: inhibitors of mouse Kir2.1 inward-rectifier potassium channel; HEK293-Kir2.1, FluxOR thallium flux fluorescence; stronger effect = lower value; hit rate 0.85% among 310,000; Inward rectifier potassium channel 2 (Mus musculus), P35561; B-score at 10 µM;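 active means fluorescence ratio B-score at or below minus 3 SD of library scores, with starting-brightness B-score within 2 SD, cut at about -4.2 in these data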;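 further: channel flux triggered by added potassium and thallium sulfate stimulus; B-score of peak minus minimum fluorescence over baseline after thallium stimulus; more negative B-score means stronger Kir2.1 block with less thallium influx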
KCNQ1 act: potentiators or activators of KCNQ1 channel, primary screen, cell-based, thallium flux, high-throughput | B-score at 10 µM | AID 2648, 2010 | hit rate 0.35% among 310,000 | CHO-K1 KCNQ1, thallium flux FluxOR fluorescence; stronger effect = higher value | Potassium voltage-gated channel subfamily KQT member 1 (Homo sapiens), P51787;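 active means fluorescence ratio B-score, a plate-corrected score, at least three library SD, with initial intensity B-score within 5 SD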
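Assay system: stable KCNQ1 CHO-K1 line; medium: assay buffer, equal DMSO in all wells; timing: 90 min dye loading and 20 min compound exposure, both at room temperature; technique: kinetic FluxOR thallium fluorescence, 10-s 1-Hz baseline, 110-s post-stimulus read; read-out basis: B score of baseline-normalized fluorescence ratio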
Large screens that a line does not name were inactive.

FC(F)(Cl)c1nnc2ccc(Sc3ccccn3)nn12	none
Cc1cc(Br)cc(/C=N/NC(=O)c2ccc3c(c2)OCO3)c1O	KCNQ1 inh 8
O=C(CSc1nnc(C2CC2)n1Cc1ccccc1)c1cc2ccccc2o1	Kir21 inh -4.48
Fc1cccc(Cl)c1CSc1nnc(CNc2ccccc2)o1	none
COc1ccccc1Nc1nc(NCC2CCCO2)c2ccccc2n1 (configuration not stated)	Kir21 inh -12
CC1(C(=O)CSc2ncn[nH]2)CCC(=O)O1 (configuration not stated)	hERG rescue 5.0 (no result: KCNK3 block)
C=CCc1c(O)c(CC)cc2c(C)cc(=O)oc12	none
COC(=O)c1ccc(C2N=C(c3cccs3)CC(c3ccccc3O)N2)cc1 (configuration not stated)	KCNQ1 inh 7
CCOC(=O)c1c(C)[nH]c(C(=O)CN(C)CC(=O)Nc2ccccc2C(F)(F)F)c1C	KCNK3 block -8.77 (no result: KCNK9 inh, KCNQ1 inh, hERG rescue, Kir21 inh, KCNQ1 act)
CCC(OC(=O)c1cccs1)C(=O)NCc1ccco1 (configuration not stated)	hERG rescue 51
Cc1cc(C(=O)Nc2cc(C)n(Cc3ccc(Cl)cc3)n2)no1	none
COc1cccc(CC2(CO)CCN(C(=O)NC3CCCCC3)CC2)c1	hERG rescue 8.7
O=[N+]([O-])c1ccccc1C1Nc2cccc3cccc(c23)N1	KCNQ1 inh 6
O=[N+]([O-])c1ccc(O)c(Nc2ncnc3ccc(Br)cc23)c1	KCNQ1 inh 7
COc1ccc(CN(C)c2ccc(S(=O)(=O)N3CCN(C)CC3)cc2[N+](=O)[O-])cc1OC	none (no result: KCNK9 inh, KCNQ1 inh, hERG rescue, Kir21 inh, KCNQ1 act)
COc1ccc(Cn2c(=O)oc3ccc(C)cc32)cc1OC	Kir21 inh -4.23
O=C(CSc1ccc2ccccc2c1)N1CCN(c2ccc(O)cc2)CC1	Kir21 inh -4.2
CC(C)NC(=O)NC(=O)COC(=O)c1c2c(nc3ccccc13)CCC2	none
CCC(Oc1ccccc1)C(=O)Nc1ccc(S(=O)(=O)N2CCOCC2)cc1 (configuration not stated)	hERG rescue 5.0
CC(=O)N(Cc1ccccc1)c1c(N)nc(N)[nH]c1=O	none
Cc1ccc(-n2nnnc2-c2ccccc2)cc1	none
CC(C)CC1(C)NC(=O)N(CC(=O)Nc2cccc(S(=O)(=O)N(C)c3ccccc3)c2)C1=O (configuration not stated)	none
Cc1ccc(-c2[nH]ncc2/C=N/n2c(COc3ccccc3)nc3ccccc3c2=O)cc1	none
CC(=O)Nc1ccc(NC(=S)Nc2ccc(Br)cc2)cc1	KCNQ1 inh 6
N#CC(c1ccc(Cl)cc1)c1cccc(Cl)n1 (configuration not stated)	none
CCCCN(C(=O)C1CC(=O)N(c2ccc(C)cc2)C1)c1c(N)n(CCC)c(=O)[nH]c1=O (configuration not stated)	none (no result: KCNK9 inh, KCNQ1 inh, hERG rescue, Kir21 inh, KCNQ1 act)
O=C(NCc1ccco1)Nc1cccc(-c2ccccc2)c1	none (no result: KCNK9 inh, KCNQ1 inh, hERG rescue, Kir21 inh, KCNQ1 act)
COCCCNC(=O)C[C@H]1C[C@H](C(=O)N(C(C)C)C(C)C)[C@@]2(C)c3[nH]c4cc(CCC(=O)N(C)C)ccc4c3CCN2C1=O	none (no result: KCNK9 inh, KCNQ1 inh, hERG rescue, Kir21 inh, KCNQ1 act)
Cc1nc2c(c(C)nn2-c2ccccc2)c(C)c1CCC(=O)Nc1ccc(CN2CCCC2)cc1	Kir21 inh -9
Cc1c(-n2c(SCC(N)=O)nc3ccccc3c2=O)c(=O)n(-c2ccccc2)n1C	none
CN(CC(=O)Nc1cccc(F)c1)CC(=O)Nc1cccc(S(=O)(=O)N(C)c2ccccc2)c1	KCNK3 block -9.3 (no result: KCNK9 inh, KCNQ1 inh, hERG rescue, Kir21 inh, KCNQ1 act)
CC(Sc1ccc(Cl)cc1)C(=O)NNC(=O)c1ccccc1O (configuration not stated)	KCNQ1 inh 6
CN1CCCC1CCNc1ccc2sc3ccccc3c(=O)c2c1 (configuration not stated)	KCNK9 inh -7.5
CCOC(=O)c1ccc(NC(=O)Cn2nnc(-c3ccccc3)n2)cc1	hERG rescue 13.8
Cc1c(N2C(=O)/C(=C/C3CC=CCC3)SC2=S)c(=O)n(-c2ccccc2)n1C (configuration not stated)	none
CN(Cc1ccccc1)C(=O)[C@@H]1CCCN1S(=O)(=O)c1ccc(Cl)cc1	none
CC(=O)C1=NN(c2ccccc2)C(c2ccc3c(c2)OCO3)N1c1ccc(N2CCOCC2)cc1 (configuration not stated)	none
Cc1nc(N2CCN(c3ccccn3)CC2)c2c(C)c(C(=O)Nc3c(F)cc(F)cc3Br)sc2n1	KCNQ1 inh 6
S=c1nn[nH]n1C12CC3CC(CC(C3)C1)C2	hERG rescue 14, KCNQ1 act 9
O=C(C1CCCO1)N1CCN(C(=S)Nc2ccccc2Cl)CC1 (configuration not stated)	none
COc1ccccc1NS(=O)(=O)c1cc(NC(=O)Cc2n[nH]c(=O)c3ccccc23)ccc1Cl	none (no result: KCNK9 inh, KCNQ1 inh, hERG rescue, Kir21 inh, KCNQ1 act)
N=c1sccn1CC(=O)Nc1cc(Cl)ccc1Oc1ccccc1	Kir21 inh -4.8
CCOC(=O)C1=C(C)NC(SCC(=O)O)=C(C#N)C1c1ccco1 (configuration not stated)	none
O=C(CSc1nc2ccccc2c(=O)n1-c1ccc(F)cc1F)Nc1ccc2c(c1)CCC2	KCNK9 inh -7.6
COc1cccc(/C=N/Nc2ccc(C(=O)O)cc2)c1O	hERG rescue 5.5
Cc1ccc(C(OCC(O)CNC(C)c2ccccc2)c2ccccc2)cc1 (configuration not stated)	Kir21 inh -6.02
O=C(CCCCCn1c(SCc2ccncc2)nc2ccccc2c1=O)NCc1ccco1	Kir21 inh -4.34
O=c1[nH]cc(S(=O)(=O)N2CCN(c3cccc(C(F)(F)F)c3)CC2)c(=O)[nH]1	none
O=C(O)c1cccc(N2C(=O)c3cccc(Oc4ccc(Cl)cc4)c3C2=O)c1	none
Cc1c(C#N)c2ccccc2n1CC(=O)O	none
COc1cc(OC)cc(-c2nc3ccccc3c(=O)n2OC(=O)c2ccc(C)c(C)c2)c1	KCNQ1 inh 7
COC(=O)c1c(NC(C)=O)csc1C	none
CN(CC(=O)Nc1ccc(F)cc1)C(=O)COC(=O)c1ccc(-c2ccccc2)cc1	none
O=C1C(Cl)=C(N2CCCCC2)C(=O)C(Cl)=C1c1cnc(N2CCCCC2)s1	KCNQ1 inh 7
O=C(O)CCC(=O)Nc1ccc(C(=O)OCC(=O)c2ccc(Cl)cc2Cl)cc1	none
CC(Sc1n[nH]c(N)n1)C(=O)NC1CCCCC1C (configuration not stated)	KCNQ1 act 8
CCCN(Cc1nnc(-c2ccccc2Cl)o1)C(=O)c1ccc(C)c(S(=O)(=O)N2CCOCC2)c1	none
CCOc1cc(CNCc2ccccc2)ccc1OCC(=O)NC1CCCCC1	Kir21 inh -4.38
Cc1cc(Oc2ccc(C)c(Cl)c2)nc(SCC(=O)c2ccccc2)n1	KCNK9 inh -7.2
O=C1CSC(c2ccc(Cl)cc2)N1C1CCCCC1 (configuration not stated)	Kir21 inh -6.1

Screening results (PubChem BioAssay)
